{"source": "ChEMBL document CHEMBL4706553", "about": "“Discovery of potent small molecule PROTACs targeting mutant EGFR” (Eur J Med Chem, 2020)", "key": {"HepG2": {"system": "HepG2", "experiment": "Antiproliferative activity against human HepG2 cells expressing VEGFR2 assessed as cell growth inhibition measured after 72 hrs by MTT assay", "type": "functional, cell-based", "conditions": "HepG2, 72 h", "in_short": "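Cells were seeded at 3000–8000/well and allowed 24 h, then exposed to serial compound concentrations for 72 h. MTT (5 mg/mL stock in PBS) was added for 4 h, supernatant removed and DMSO added. IC50, defined as 50% growth inhibition, was derived by nonlinear regression (log inhibitor vs response).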"}, "NCI-H1975": {"system": "NCI-H1975", "experiment": "Induction of cell cycle arrest in human NCI-H1975 cells assessed as accumulation at G1 phase measured at 333 to 1000 nM measured after 48 hrs by propidium iodide staining based flow cytometry analysis", "type": "functional", "conditions": "dose 333-1000 nM", "in_short": "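Cell cycle: cells were seeded at 0.5–1 × 10⁶ per well for 24 h, then treated 48 h. They were collected and washed twice in PBS, stained with PI/RNase at 37 °C for 15 min, and analysed by flow cytometry. n = 2.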"}, "HCC827": {"system": "HCC827", "experiment": "Effect on Akt protein expression in human HCC827 cells at 0.003 to 0.33 uM incubated for 48 hrs by Western blot analysis", "type": "functional, cell-based", "conditions": "dose 0.003-0.33 µM"}, "[1]": {"system": "von Hippel-Lindau disease tumor suppressor/Epidermal growth factor receptor (Homo sapiens), P00533+P40337 [UNDEFINED MUTATION]", "sequence (P00533 whole entry, looked up, stated change not applied)": "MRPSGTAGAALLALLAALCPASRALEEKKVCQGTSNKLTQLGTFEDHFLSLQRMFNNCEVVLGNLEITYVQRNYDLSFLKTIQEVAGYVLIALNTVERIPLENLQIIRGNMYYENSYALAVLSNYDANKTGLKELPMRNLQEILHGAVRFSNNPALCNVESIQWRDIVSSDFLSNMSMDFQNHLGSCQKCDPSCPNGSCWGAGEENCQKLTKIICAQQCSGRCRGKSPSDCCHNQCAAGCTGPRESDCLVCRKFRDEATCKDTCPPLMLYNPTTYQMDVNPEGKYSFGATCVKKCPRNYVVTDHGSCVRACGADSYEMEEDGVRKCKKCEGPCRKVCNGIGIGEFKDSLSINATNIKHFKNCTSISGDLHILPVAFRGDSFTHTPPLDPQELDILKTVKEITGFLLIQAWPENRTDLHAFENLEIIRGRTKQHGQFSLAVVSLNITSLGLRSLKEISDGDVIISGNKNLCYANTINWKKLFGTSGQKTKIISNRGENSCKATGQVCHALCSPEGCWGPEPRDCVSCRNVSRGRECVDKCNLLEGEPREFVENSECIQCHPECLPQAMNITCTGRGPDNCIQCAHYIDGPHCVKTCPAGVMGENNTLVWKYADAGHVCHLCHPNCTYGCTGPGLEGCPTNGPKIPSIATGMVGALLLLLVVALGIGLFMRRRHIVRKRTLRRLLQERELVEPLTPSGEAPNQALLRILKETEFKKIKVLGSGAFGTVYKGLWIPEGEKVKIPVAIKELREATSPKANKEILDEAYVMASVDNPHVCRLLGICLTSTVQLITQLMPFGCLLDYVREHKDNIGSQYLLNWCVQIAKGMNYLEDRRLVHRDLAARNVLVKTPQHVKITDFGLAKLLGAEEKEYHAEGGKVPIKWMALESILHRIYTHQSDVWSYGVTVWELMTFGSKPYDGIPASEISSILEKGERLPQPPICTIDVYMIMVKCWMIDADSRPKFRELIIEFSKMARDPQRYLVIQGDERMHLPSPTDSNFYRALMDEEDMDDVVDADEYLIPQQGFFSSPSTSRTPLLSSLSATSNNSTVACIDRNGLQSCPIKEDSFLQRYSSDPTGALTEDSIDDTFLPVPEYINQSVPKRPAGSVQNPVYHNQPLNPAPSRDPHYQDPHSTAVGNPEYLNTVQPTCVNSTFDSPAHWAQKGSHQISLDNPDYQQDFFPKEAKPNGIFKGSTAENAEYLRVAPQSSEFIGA", "sequence (P40337 whole entry, looked up, stated change not applied)": "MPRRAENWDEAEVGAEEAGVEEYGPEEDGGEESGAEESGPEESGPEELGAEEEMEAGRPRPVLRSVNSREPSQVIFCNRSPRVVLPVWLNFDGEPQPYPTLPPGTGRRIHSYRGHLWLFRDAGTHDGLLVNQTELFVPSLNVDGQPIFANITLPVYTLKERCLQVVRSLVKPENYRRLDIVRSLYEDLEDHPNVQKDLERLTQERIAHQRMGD", "experiment": "Protac activity at VHL/EGFR del19 mutant in human HCC827 cells assessed as induction of EGFR degradation at 0.033 uM pretreated with EGFR inhibitor, F for 2 hrs followed by incubation with compound for 24 hrs by Western blot analysis", "type": "cell-based"}, "[2]": {"system": "von Hippel-Lindau disease tumor suppressor/Epidermal growth factor receptor (Homo sapiens), P00533+P40337 [UNDEFINED MUTATION]", "experiment": "Protac activity at VHL/EGFR del19 mutant in human HCC827 cells assessed as induction of EGFR degradation at 0.033 uM pretreated with VHL ligand, VHL-Ac for 2 hrs followed by incubation with compound for 24 hrs by Western blot analysis", "type": "cell-based"}}, "note": "Active and inactive are the calls of the source.", "data": [{"molecule": "Cc1ncsc1-c1ccc(CNC(=O)[C@@H]2C[C@@H](O)CN2C(=O)[C@@H](NC(=O)CCCCCCN2CCN(c3ccc(Nc4ncc5nc(Nc6ccccc6)n(C6CCCC6)c5n4)cc3)CC2)C(C)(C)C)cc1", "values": [{"measurement": "IC50", "setting": "HepG2", "value": "> 5", "unit": "µM"}, {"measurement": "Activity", "setting": "NCI-H1975", "value": "Active"}, {"measurement": "Activity", "setting": "HCC827", "value": "inactive"}, {"measurement": "Activity", "setting": "[1]", "value": "inactive"}, {"measurement": "Activity", "setting": "[2]", "value": "inactive"}]}]}
